Reference: ChEMBL document CHEMBL1144112, “New bromopyrrole alkaloids from the Indopacific sponge Agelas nakamurai” (1999)

Experiments:
Format in all cases: functional
Escherichia coli [1] = test: Antibacterial activity against Escherichia coli HB101 at 0.2 umol/disk after 24 hrs by agar plate diffusion assay
Method in brief: (§1)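 Paper disks 5 mm across loaded with 0.2 µmol of each isolated compound, placed on agar plates seeded with the test bacterium (B. subtilis 168, S. aureus ATCC 25923, E. coli ATCC 25922 or E. coli HB 101). Read-out is the diameter of the inhibition zone in mm.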

Escherichia coli [2] = test: Antibacterial activity against Escherichia coli ATCC 25922 at 0.2 umol/disk after 24 hrs by agar plate diffusion assay; method in brief: as §1
Staphylococcus aureus = test: Antibacterial activity against Staphylococcus aureus ATCC 25923 at 0.2 umol/disk after 24 hrs by agar plate diffusion assay; method in brief: as §1
Bacillus subtilis = test: Antibacterial activity against Bacillus subtilis subsp. subtilis str. 168 at 0.2 umol/disk after 24 hrs by agar plate diffusion assay; method in brief: as §1

## Nc1nc([C@@H]2c3[nH]c(N)nc3C[C@H](CNC(=O)c3cc(Br)c[nH]3)[C@H]2CNC(=O)c2cc(Br)c[nH]2)c[nH]1.O=C(O)C(F)(F)F.O=C(O)C(F)(F)F [AGELIFERIN]
Escherichia coli [1]
  inhibition zone (IZ): 11 mm
Escherichia coli [2]
  inhibition zone (IZ): 8 mm
Staphylococcus aureus
  inhibition zone (IZ): 11 mm
Bacillus subtilis
  inhibition zone (IZ): 14 mm

## Cl.Cl.Nc1ncc([C@H]2[C@H](CNC(=O)c3ccc[nH]3)[C@@H](CNC(=O)c3ccc[nH]3)[C@@H]2c2cnc(N)[nH]2)[nH]1 [DEBROMOSCEPTRIN]
Bacillus subtilis
  inhibition zone (IZ): 10 mm

## COC(=O)[C@H]1[C@H](CNC(=O)c2cc(Br)c[nH]2)[C@@H](CNC(=O)c2cc(Br)c[nH]2)[C@@H]1c1c[nH]c(N)n1.O=C(O)C(F)(F)F [NAKAMURIC ACID METHYL ESTER]
Bacillus subtilis
  inhibition zone (IZ): 9 mm

## Nc1nc([C@H]2[C@H](CNC(=O)c3cc(Br)c[nH]3)[C@@H](CNC(=O)c3cc(Br)c[nH]3)[C@@H]2C(=O)O)c[nH]1.O=C(O)C(F)(F)F [NAKAMURIC ACID]
Bacillus subtilis
  inhibition zone (IZ): 9 mm

## Nc1nc([C@H]2[C@H](CNC(=O)c3cc(Br)c[nH]3)[C@@H](CNC(=O)c3cc(Br)c[nH]3)[C@@H]2c2c[nH]c(N)n2)c[nH]1.O=C(O)C(F)(F)F.O=C(O)C(F)(F)F [SCEPTRIN (TFA SALT)]
Escherichia coli [1]
  inhibition zone (IZ): 13 mm
Escherichia coli [2]
  inhibition zone (IZ): 9 mm
Staphylococcus aureus
  inhibition zone (IZ): 16 mm
Bacillus subtilis
  inhibition zone (IZ): 16 mm
